Compound activity from PubChem BioAssay.
Hits are enriched below; roughly 2.3% of the tested compounds scored in any of these assays.
ADAM17 inh – inhibitors of human ADAM17; AID 720648; inhibition, % at 6.95 µM; recombinant ADAM17, EDANS/DABCYL FRET peptide cleavage; P78536; 370,000 compounds, 0.83% hits;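 active = inhibition above the mean of compounds lying between control limits plus 3 SD, set per campaign, cut at about 8.5% in these data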;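 note: 0% = DMSO-only wells as the low control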
ADAM10 inh – inhibits human ADAM10 | O14672 | recombinant ADAM10, EDANS/DABCYL FRET peptide cleavage, 3 h | inhibition, % at 7 µM | 370,000 compounds, 0.62% hits | AID 720582;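 active = inhibition above a per-campaign cutoff equal to the mean of compounds falling between control-based bounds plus 3 SD, cut at about 20% in these data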;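 note: 0% = DMSO wells while the 100% control is not disclosed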
Target sequence (O14672 214-748 limits assumed): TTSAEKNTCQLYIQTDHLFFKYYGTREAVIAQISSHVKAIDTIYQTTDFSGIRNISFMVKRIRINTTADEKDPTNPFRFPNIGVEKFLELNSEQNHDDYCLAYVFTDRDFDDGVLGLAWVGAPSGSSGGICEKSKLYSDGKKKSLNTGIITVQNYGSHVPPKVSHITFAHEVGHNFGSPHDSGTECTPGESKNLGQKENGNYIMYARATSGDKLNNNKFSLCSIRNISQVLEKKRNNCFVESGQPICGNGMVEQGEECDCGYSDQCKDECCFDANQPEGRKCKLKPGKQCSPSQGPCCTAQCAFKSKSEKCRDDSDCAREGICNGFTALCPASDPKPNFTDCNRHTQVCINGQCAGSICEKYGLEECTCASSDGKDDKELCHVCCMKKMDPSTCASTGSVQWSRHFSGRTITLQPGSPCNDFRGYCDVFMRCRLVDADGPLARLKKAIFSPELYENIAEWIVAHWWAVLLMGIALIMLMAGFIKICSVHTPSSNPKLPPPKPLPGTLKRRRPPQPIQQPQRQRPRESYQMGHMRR
PLCg1 inh – PLC-gamma1 (human) inhibition, primary screen; P19174; purified PLC-gamma1, fluorogenic substrate, fluorescence; inhibition, % at 12.2 µM; 370,000 compounds, 0.84% hits; AID 720700; in the data active = inhibition above about 9.5%
DDE Tn6 FP inh – inhibitors of Tn6 peptide binding to human fibrin DD(E) | AID 720509 | inhibition, % at 8.3 µM | 370,000 compounds, 0.21% hits | Fibrin DD(E) TRITC-Tn6 fluorescence polarization displacement | P02675;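 active = inhibition above a per-campaign cutoff: mean of compounds within control limits plus 3 SD, cut at about 15% in these data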;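 note: 0% = median of all compound wells on the plate and 100% = blocking peptide control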
PLC-beta3 inh – inhibitors of human phospholipase C beta3; Purified PLC-beta3, fluorogenic substrate, fluorescence; inhibition, % at 12.2 µM; 370,000 compounds, 0.18% hits; AID 720704; in the data active = inhibition above about 11%;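 note: 0% = median of compound wells on plate and 100% = full blocker control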
Tn7 DDE FP – inhibitors of Tn7 peptide binding to human fibrin DD(E); P02675; FP displacement of FITC-Tn7 peptide from fibrin DD(E); 0% = median of compound wells per plate; inhibition, % at 8.3 µM; 370,000 compounds, 0.13% hits; AID 720508;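 active = inhibition above the mean of compounds falling within the control limits plus 3 SD of them, cut at about 14% in these data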;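 note: 0% = plate median of compound wells and 100% = 10 µM Aha-Tn7 peptide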
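Test system – human fibrin DD(E) · Times – 10 min preincubation, 3 h with tracer, room temperature · Detection – fluorescence polarization of the labelled Tn7 tracer · Measure – percent inhibition normalized to high-control wells · Benchmarks – high control wells with 10 µM unlabelled Aha-Tn7 peptide (full inhibition) · Repeats – singlicate testing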
DDE Tn6 FP ctr – DD(E)-Tn6 binding inhibition, counter-screen; shares compounds with DDE Tn6 FP inh; Fibrin DD(E), TRITC-Tn6 fluorescence polarization displacement; 0% = median of compound wells, not DMSO; inhibition, % at 8.3 µM; 680 compounds, 2% hits; AID 720621;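 active = inhibition above the mean of test compounds lying between the control limits plus 3 SD of those, cut at about 14% in these data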;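 note: 0% = median of compound wells and 100% = wells with Aha-Tn7 blocking peptide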
Tn6 DDE conf – DD(E)-Tn6 binding inhibition, FP confirmation; FP displacement of TRITC-Tn6 peptide from DD(E); 0% = per-plate median of test wells; AID 720631; 680 compounds, 10% hits; inhibition, % at 8.3 µM; shares compounds with DDE Tn6 FP inh;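 active = inhibition above the mean of compounds lying within the control limits plus 3 SD, cut at about 16% in these data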;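 note: 100% = high control wells holding a competing inhibitor peptide at 10 µM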
An asterisk follows results filed as active.

`O=C(Cc1ccc(Cl)cc1)Nc1cccnc1Cl` gave ADAM17 inh -3, ADAM10 inh 0, PLCg1 inh -1, DDE Tn6 FP inh 5, PLC-beta3 inh 3 and Tn7 DDE FP 6.
Screening O=C(Cn1nc(-c2ccccc2)c2ccccc2c1=O)Nc1ccc(F)cc1 returned ADAM17 inh 1, ADAM10 inh 9, PLCg1 inh 4, DDE Tn6 FP inh 2, PLC-beta3 inh -6 and Tn7 DDE FP -2.
Screening CC(C)NC(=O)NC(=O)CSc1nnc(COc2ccccc2Cl)o1 returned ADAM17 inh 1, ADAM10 inh 7, PLCg1 inh 3, DDE Tn6 FP inh 1, PLC-beta3 inh 1 and Tn7 DDE FP 2.
`O=c1[nH]nc(Cc2ccc(Cl)cc2)c2ccccc12` gave ADAM17 inh -3, ADAM10 inh 0, PLCg1 inh 0, DDE Tn6 FP inh 15*, PLC-beta3 inh 1, Tn7 DDE FP 4, DDE Tn6 FP ctr 0 and Tn6 DDE conf -3.
CCC[C@H]1[C@@H](OC(=O)NCc2ccc(C)cc2)CC[C@@]23CCCN2C(=O)CCC[C@@H]13 was read as ADAM17 inh -3, ADAM10 inh -1, PLCg1 inh 0, DDE Tn6 FP inh 7, PLC-beta3 inh -1 and Tn7 DDE FP -1.
Screening C/C(=C\C(=O)c1ccccc1)Nc1ccc(O)cc1 returned ADAM17 inh -10, ADAM10 inh -24, PLCg1 inh -24, DDE Tn6 FP inh 17*, PLC-beta3 inh -30, Tn7 DDE FP -6, DDE Tn6 FP ctr -6 and Tn6 DDE conf -7.
`COCCCN1C(=O)[C@H](CC(=O)NCc2ccc(OC)c(OC)c2)[C@]2(C(=O)OC)CCCCC=C12` gave ADAM17 inh 0, ADAM10 inh 2, PLCg1 inh 1, DDE Tn6 FP inh 3, PLC-beta3 inh 3 and Tn7 DDE FP 7.
Screening COC(=O)c1cc(-c2cc(F)cc(OC)c2)c(=O)n2c1CCC2 returned ADAM17 inh -1, ADAM10 inh -5, PLCg1 inh 7, DDE Tn6 FP inh 7, PLC-beta3 inh -1 and Tn7 DDE FP -1.
For O=C(NCC(=O)N1CCN(S(=O)(=O)c2cccc(F)c2)CC1)c1ccc(Br)o1 the results were ADAM17 inh -5, ADAM10 inh 3, PLCg1 inh -2, DDE Tn6 FP inh 16*, PLC-beta3 inh -1, Tn7 DDE FP -2, DDE Tn6 FP ctr 14 and Tn6 DDE conf 4.
COc1cc(NC(=O)c2ccccn2)ccc1NC(=O)c1ccccc1Cl was read as ADAM17 inh 6, ADAM10 inh 9, PLCg1 inh -3, DDE Tn6 FP inh -9, PLC-beta3 inh -15 and Tn7 DDE FP -9.
CCCCCCCCN1C(=O)[C@@H](CC(=O)NCCCOC)C[C@@]2(C(=O)OC)C1=C[C@H](C(C)C)O[C@@H]2C1CC1 was read as ADAM17 inh 3, ADAM10 inh 6, PLCg1 inh 5, DDE Tn6 FP inh 3, PLC-beta3 inh 3 and Tn7 DDE FP -6.
COc1ccc([C@H]2CC(=O)C=C(c3ccc(Cl)c(Cl)c3)C2)cc1 was read as ADAM17 inh -4, ADAM10 inh 5, PLCg1 inh 1, DDE Tn6 FP inh -2, PLC-beta3 inh -1 and Tn7 DDE FP 8.
Screening Cc1c(C(=O)c2no[n+]([O-])c2C(=O)c2cnn(C)c2C)cnn1C returned ADAM17 inh -3, ADAM10 inh -3, PLCg1 inh 2, DDE Tn6 FP inh 16*, PLC-beta3 inh -1, Tn7 DDE FP -12, DDE Tn6 FP ctr -11 and Tn6 DDE conf 2.
For O=C(CN(Cc1ccco1)S(=O)(=O)c1ccccc1)N/N=C/c1cccc(O)c1 the results were ADAM17 inh 1, ADAM10 inh 3, PLCg1 inh -2, DDE Tn6 FP inh 16*, PLC-beta3 inh 1, Tn7 DDE FP 5, DDE Tn6 FP ctr -5 and Tn6 DDE conf -9.
Cc1cc(Br)cn2c(Cc3ccsc3)c(-c3cccc(Cl)c3)nc12 was read as ADAM17 inh 6, ADAM10 inh 3, PLCg1 inh 1, DDE Tn6 FP inh 18*, PLC-beta3 inh -9, Tn7 DDE FP -1, DDE Tn6 FP ctr 11 and Tn6 DDE conf 6.
O=C(Cc1cccs1)Nc1cccc(-c2nc3cc4ccccc4cc3[nH]2)c1 was read as ADAM17 inh -494, ADAM10 inh inactive, PLCg1 inh inactive, DDE Tn6 FP inh 144*, PLC-beta3 inh inactive, Tn7 DDE FP -14, DDE Tn6 FP ctr 4 and Tn6 DDE conf 34*.
For Cn1c(=O)[nH]c2c(Br)nccc21 the results were ADAM17 inh 1, ADAM10 inh 1, PLCg1 inh 2, DDE Tn6 FP inh 0, PLC-beta3 inh 3 and Tn7 DDE FP -6.
For C=CCN1[C@@H](C)COc2cc(N3CCSCC3)ccc2S1(=O)=O the results were ADAM17 inh 2, ADAM10 inh 7, PLCg1 inh 0, DDE Tn6 FP inh -7, PLC-beta3 inh -2 and Tn7 DDE FP -2.
Screening Cc1cc2ncc(S(=O)(=O)C(C)(C)C)c(N)n2n1 returned ADAM17 inh 1, ADAM10 inh 3, PLCg1 inh -1, DDE Tn6 FP inh 17*, PLC-beta3 inh -4, Tn7 DDE FP 0, DDE Tn6 FP ctr 8 and Tn6 DDE conf 3.
`CCn1c(=S)[nH]c2ccccc21` gave ADAM17 inh 4, ADAM10 inh 2, PLCg1 inh 4, DDE Tn6 FP inh 16*, PLC-beta3 inh 7, Tn7 DDE FP -1, DDE Tn6 FP ctr -5 and Tn6 DDE conf -15.
Screening O=C(Nc1ccccc1)C1Cc2c(-c3ccccc3Oc3ccccc3)ccnc2O1 (centres undefined) returned ADAM17 inh 4, ADAM10 inh 11, PLCg1 inh 2, DDE Tn6 FP inh -1, PLC-beta3 inh 0 and Tn7 DDE FP 3.
For CS(=O)(=O)N1CCN=C1SCc1ccc(Br)cc1 the results were ADAM17 inh 0, ADAM10 inh 0, PLCg1 inh 3, DDE Tn6 FP inh 0, PLC-beta3 inh -6 and Tn7 DDE FP -3.
For CC(=O)c1cc(-c2cc(C(F)(F)F)cc(C(F)(F)F)c2)c(=O)n2c1CCC2 the results were ADAM17 inh -5, ADAM10 inh -10, PLCg1 inh 0, DDE Tn6 FP inh -2, PLC-beta3 inh 0 and Tn7 DDE FP 1.
`CN1/C(=C\C=C2/SC(=S)NC2=O)C(C)(C)c2ccccc21` gave ADAM17 inh 5, ADAM10 inh 2, PLCg1 inh -207, DDE Tn6 FP inh 70*, PLC-beta3 inh -246, Tn7 DDE FP -107, DDE Tn6 FP ctr -95 and Tn6 DDE conf 57*.
